The values that follow come from ChEMBL document CHEMBL1153214, “Synthesis and PGE(2) production inhibition of 1H-furan-2,5-dione and 1H-pyrrole-2,5-dione derivatives” (Bioorg Med Chem Lett, 2010).

Broadly, the IC50 is the midpoint of a concentration-inhibition curve.

The subject of experiment [1] is RAW264.7. Description: Cytotoxicity against LPS-stimulated mouse RAW264.7 cells assessed as cell viability after 24 hrs by MTT assay. It counts as cell-based. The following applies: RAW264.7, 24 h. The gist of the method: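 RAW 264.7 cells plated at 10⁵ cells/well in 96-well plates, treated with various concentrations of compounds in the presence of LPS. Viability read by colorimetric MTT assay 24 h after treatment.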

For experiment [2], the system named is RAW264.7. Kind of experiment: Antiinflammatory activity in mouse RAW264.7 cells assessed as inhibition of LPS-induced PGE2 production by EIA. The class given is functional, cell-based. The gist of the method:
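RAW 264.7 macrophages seeded at 10⁵ cells/well in 96-well plates. Cells pretreated with test samples at increasing concentrations or NS398 as positive control, then stimulated with LPS 1 µg/ml for the indicated time. PGE₂ in the medium quantified by EIA. IC50 derived; experiments run at least three times.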

Experiment [3] has as its target T1, Prostaglandin G/H synthase 2 (Homo sapiens, UniProt P35354).
T1 sequence (P35354 whole entry): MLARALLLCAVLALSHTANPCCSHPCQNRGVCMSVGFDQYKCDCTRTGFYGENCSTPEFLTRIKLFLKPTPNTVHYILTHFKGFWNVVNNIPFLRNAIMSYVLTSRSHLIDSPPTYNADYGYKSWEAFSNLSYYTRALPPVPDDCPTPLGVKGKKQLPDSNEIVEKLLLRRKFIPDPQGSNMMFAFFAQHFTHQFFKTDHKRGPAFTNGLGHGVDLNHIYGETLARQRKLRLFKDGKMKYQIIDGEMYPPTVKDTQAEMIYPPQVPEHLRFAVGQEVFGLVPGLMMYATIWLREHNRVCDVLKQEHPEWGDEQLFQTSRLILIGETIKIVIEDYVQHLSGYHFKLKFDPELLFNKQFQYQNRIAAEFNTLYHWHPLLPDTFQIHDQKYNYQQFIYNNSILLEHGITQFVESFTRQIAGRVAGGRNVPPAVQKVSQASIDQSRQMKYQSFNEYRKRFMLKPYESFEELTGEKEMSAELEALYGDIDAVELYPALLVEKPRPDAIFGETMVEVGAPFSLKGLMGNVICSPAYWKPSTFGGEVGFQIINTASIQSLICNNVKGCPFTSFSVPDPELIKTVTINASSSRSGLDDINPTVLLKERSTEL
Kind of experiment: Inhibition of COX2 assessed as PGF2alpha level by EIA.

[4] abbreviates: Mus musculus, RAW264.7, read-out: IC50.

The structures appear in SMILES notation.

For the compound `O=C1NC(=O)C(c2ccccc2)=C1c1ccccc1`, the half-maximal inhibitory concentration (IC50) with RAW264.7 [1] amounted to 270 µM; with RAW264.7 [2] (setting [4]) it was 27.9 µM.
On the same counts, the results for `COc1ccc(C2=C(c3ccccc3)C(=O)NC2=O)cc1OC` are 305 µM and 132 µM.
For `COc1cc(C2=C(c3ccccc3)C(=O)NC2=O)cc(OC)c1OC`, in that order: 151 µM and 25.1 µM.
On to `CC(=O)Oc1ccc(C2=C(c3ccc(S(C)(=O)=O)cc3)C(=O)OC2=O)cc1`, for which the IC50 came to 262 µM in the experiment with RAW264.7 [1], 16.6 µM in experiment [3] and 4.41 µM in the experiment on RAW264.7 [2] (setting [4]).
For `COc1ccc(C2=C(c3ccc([S+](C)[O-])cc3)C(=O)OC2=O)cc1` (configuration not stated), the IC50 with RAW264.7 [1] turned out to be 284 µM; in the experiment with RAW264.7 [2] (setting [4]), 23.8 µM.
Turning to `CSc1ccc(C2=C(c3ccc(OC(C)=O)cc3)C(=O)OC2=O)cc1`, the figures for the IC50 in the experiment with RAW264.7 [1] and in the experiment on RAW264.7 [2] (setting [4]) were 334 µM and 30.5 µM, respectively.
In the case of `CC(=O)Oc1ccc(C2=C(c3ccc([S+](C)[O-])cc3)C(=O)OC2=O)cc1` (configuration not stated), the results for the concentration for half-maximal inhibition (IC50) in the experiment with RAW264.7 [1] and with RAW264.7 [2] (setting [4]) were 262 µM and 68.8 µM, respectively.
On the same counts, the results for `COc1cc(C2=C(c3ccccc3)C(=O)OC2=O)cc(OC)c1OC` are 313 µM and 37.1 µM.
For `CS(=O)(=O)c1ccc(C2=C(c3ccccc3)C(=O)OC2=O)cc1`, in that order: 266 µM and 15.4 µM.
For the compound `CSc1ccc(C2=C(c3ccc(O)cc3)C(=O)NC2=O)cc1`, the IC50 in the experiment with RAW264.7 [1] stood at 125 µM; in experiment [3] it was 21 µM; in the experiment on RAW264.7 [2] (setting [4]) it was 0.84 µM.
As to `CS(=O)(=O)c1ccc(C2=C(c3ccc(O)cc3)C(=O)NC2=O)cc1`, the half-inhibitory concentration (IC50) in the experiment on RAW264.7 [1] is 171 µM; with RAW264.7 [2] (raw264.7) it was “Not Active”.
Take `O=C1NC(=O)C(c2cccc(O)c2)=C1c1ccccc1`: the IC50 in the experiment on RAW264.7 [1] amounted to 158 µM; in the experiment on RAW264.7 [2] (setting [4]), 13.8 µM.
Regarding `O=C1NC(=O)C(c2ccc(O)c(O)c2)=C1c1ccccc1`, the half-maximal inhibitory concentration (IC50) stood at 207 µM in the experiment with RAW264.7 [1], 16 µM in experiment [3] and 2.69 µM in the experiment with RAW264.7 [2] (setting [4]).
In the case of `COc1cccc(C2=C(c3ccccc3)C(=O)NC2=O)c1`, the IC50 in the experiment on RAW264.7 [1] worked out at 260 µM; in the experiment on RAW264.7 [2] (setting [4]) it was 9.95 µM.
For `O=C1NC(=O)C(c2ccc3c(c2)OCO3)=C1c1ccccc1`, in that order: 195 µM and 7.96 µM.
Consider `C[S+]([O-])c1ccc(C2=C(c3ccccc3)C(=O)NC2=O)cc1` (configuration not stated), for which the half-inhibitory concentration (IC50) in the experiment with RAW264.7 [1] was determined as 303 µM; in the experiment on RAW264.7 [2] (setting [4]) it was 21.5 µM.
As to `NS(=O)(=O)c1ccc(C2=C(c3ccccc3)C(=O)NC2=O)cc1`, the IC50 came to 158 µM with RAW264.7 [1] and 15.6 µM in experiment [3].
With `COc1ccc(C2=C(c3ccc(S(C)(=O)=O)cc3)C(=O)OC2=O)cc1`, the half-maximal inhibitory concentration (IC50) with RAW264.7 [1] is 271 µM; with RAW264.7 [2] (raw264.7) it was “Not Active”.
For the compound `CSc1ccc(C2=C(c3ccc(NC(C)=O)cc3)C(=O)OC2=O)cc1`, the values for the IC50 (in the experiment with RAW264.7 [1]; in experiment [3]; with RAW264.7 [2] (setting [4])) were 250 µM, 20.1 µM and 5.71 µM, respectively.
On to `CSc1ccc(C2=C(c3ccc(N(C(C)=O)C(C)=O)cc3)C(=O)OC2=O)cc1`, for which the IC50 in the experiment with RAW264.7 [1] was determined as 277 µM; with RAW264.7 [2] (setting [4]), 78.5 µM.
For `C[S+]([O-])c1ccc(C2=C(c3ccc(F)cc3)C(=O)NC2=O)cc1` (configuration not stated), in that order: 242 µM and 45.2 µM.
For `CS(=O)(=O)c1ccc(C2=C(c3ccc(F)cc3)C(=O)NC2=O)cc1`, in that order: 261 µM and 10.8 µM.
As for `O=C1OC(=O)C(c2ccc3c(c2)OCO3)=C1c1ccccc1`, the 50% inhibitory concentration (IC50) was 329 µM in the experiment with RAW264.7 [1], 18.5 µM in experiment [3] and 7.13 µM in the experiment on RAW264.7 [2] (setting [4]).
For the compound `CSc1ccc(C2=C(c3ccccc3)C(=O)NC2=O)cc1`, the half-maximal inhibitory concentration (IC50) in the experiment on RAW264.7 [1] came out at 152 µM; in experiment [3], 16.3 µM; in the experiment on RAW264.7 [2] (setting [4]), 4.73 µM.
For `CS(=O)(=O)c1ccc(C2=C(c3ccccc3)C(=O)NC2=O)cc1`, the IC50 came to 269 µM in the experiment on RAW264.7 [1], 17.5 µM in experiment [3] and 2.71 µM in the experiment on RAW264.7 [2] (setting [4]).
Consider `COc1ccc(C2=C(c3ccccc3)C(=O)OC2=O)cc1OC`, for which the half-inhibitory concentration (IC50) in the experiment on RAW264.7 [1] was 257 µM; in the experiment with RAW264.7 [2] (setting [4]), 71.3 µM.
On the same counts, the results for `C[S+]([O-])c1ccc(C2=C(c3ccc(O)cc3)C(=O)NC2=O)cc1` (configuration not stated) are 213 µM and 98.1 µM.
On the same counts, the results for `COc1ccc(C2=C(c3ccc(SC)cc3)C(=O)OC2=O)cc1` are 266 µM and 12.6 µM.
As for `CSc1ccc(C2=C(c3ccccc3)C(=O)OC2=O)cc1`, the IC50 amounted to 195 µM in the experiment with RAW264.7 [1], 18.5 µM in experiment [3] and 3.58 µM with RAW264.7 [2] (setting [4]).
For `O=C1NC(=O)C(c2cc(O)c(O)c(O)c2)=C1c1ccccc1`, in that order: 261 µM, 17.5 µM and 8.19 µM.
As for `CSc1ccc(C2=C(c3ccc(F)cc3)C(=O)NC2=O)cc1`, the 50% inhibitory concentration (IC50) in the experiment with RAW264.7 [1] was 121 µM; in the experiment with RAW264.7 [2] (setting [4]), 25.5 µM.
For `CS(=O)(=O)Nc1ccc([N+](=O)[O-])cc1OC1CCCCC1` [NS-398], in the experiment on RAW264.7 [2] (setting [4]), the IC50 was determined as 4.8 µM.
